From PMC8458982 (The Journal of Biological Chemistry, 2021)
Values joined by “and” are separate entries in the source; they are usually repeats but may differ in a detail not shown here. Equal values may be shown once.

Experiments:
mTRPC6 mutant ^mF640W = mTRPC6 mutant ^mF640W (Mus musculus, UniProt Q61143, F640W); test: whole-cell patch-clamp, mTRPC6 mutant F640W; assay type: cell-based
How it was run: (§1)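 Transiently transfected HEK293 cells expressing mouse or human TRPC6 WT, or sequence-verified mouse point mutants, recorded 24–48 h post-transfection. Conventional whole-cell clamp at −60 mV and 23 °C, gap-free; test compound applied by Y-tube. Pipette: CsCl/HEPES/BAPTA, 400 nM free Ca2+, pH 7.2. Bath: NaCl-based, 2 mM CaCl2, pH 7.4. EC50 from Hill fit of concentration–current data. Mutant screen used current ratios (10/5 μM or 3/1 μM). At least 3 transfection batches.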

mTRPC6 mutant ^mF674A = mTRPC6 mutant ^mF674A (Mus musculus, UniProt Q61143, F674A); test: whole-cell patch-clamp, mTRPC6 mutant F674A; assay type: cell-based; settings: saturated agonist
Chain of mTRPC6 mutant ^mF674A (Q61143 whole entry F674A): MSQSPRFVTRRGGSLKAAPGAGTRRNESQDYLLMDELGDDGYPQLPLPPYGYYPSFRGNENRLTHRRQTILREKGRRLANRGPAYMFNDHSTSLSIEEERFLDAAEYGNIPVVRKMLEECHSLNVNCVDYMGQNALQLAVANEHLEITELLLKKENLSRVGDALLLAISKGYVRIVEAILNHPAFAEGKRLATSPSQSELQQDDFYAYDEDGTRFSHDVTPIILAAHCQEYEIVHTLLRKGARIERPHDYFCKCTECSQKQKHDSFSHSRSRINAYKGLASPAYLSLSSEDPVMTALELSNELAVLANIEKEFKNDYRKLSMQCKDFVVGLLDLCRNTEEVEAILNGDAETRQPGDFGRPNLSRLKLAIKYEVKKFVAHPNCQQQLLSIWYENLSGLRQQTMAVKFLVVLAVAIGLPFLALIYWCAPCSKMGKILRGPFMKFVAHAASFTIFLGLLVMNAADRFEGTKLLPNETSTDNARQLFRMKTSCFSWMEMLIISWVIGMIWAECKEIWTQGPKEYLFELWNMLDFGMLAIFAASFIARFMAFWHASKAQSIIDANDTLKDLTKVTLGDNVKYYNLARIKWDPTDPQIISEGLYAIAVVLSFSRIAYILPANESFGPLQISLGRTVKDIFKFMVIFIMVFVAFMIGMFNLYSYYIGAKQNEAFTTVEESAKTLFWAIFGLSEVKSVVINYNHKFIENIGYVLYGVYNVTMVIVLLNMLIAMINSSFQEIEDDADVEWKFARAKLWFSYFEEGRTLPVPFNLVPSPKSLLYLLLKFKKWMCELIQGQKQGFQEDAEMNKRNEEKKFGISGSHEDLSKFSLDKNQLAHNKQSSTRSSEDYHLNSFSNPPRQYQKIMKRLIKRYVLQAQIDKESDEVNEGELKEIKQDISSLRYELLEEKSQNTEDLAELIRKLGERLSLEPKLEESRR
How it was run: as §1

hTRPC6 mutant ^hK676R = hTRPC6 mutant ^hK676R (Homo sapiens, UniProt Q9Y210, K676R); test: whole-cell patch-clamp, hTRPC6 mutant K676R; assay type: cell-based
Chain of hTRPC6 mutant ^hK676R (Q9Y210 whole entry K676R): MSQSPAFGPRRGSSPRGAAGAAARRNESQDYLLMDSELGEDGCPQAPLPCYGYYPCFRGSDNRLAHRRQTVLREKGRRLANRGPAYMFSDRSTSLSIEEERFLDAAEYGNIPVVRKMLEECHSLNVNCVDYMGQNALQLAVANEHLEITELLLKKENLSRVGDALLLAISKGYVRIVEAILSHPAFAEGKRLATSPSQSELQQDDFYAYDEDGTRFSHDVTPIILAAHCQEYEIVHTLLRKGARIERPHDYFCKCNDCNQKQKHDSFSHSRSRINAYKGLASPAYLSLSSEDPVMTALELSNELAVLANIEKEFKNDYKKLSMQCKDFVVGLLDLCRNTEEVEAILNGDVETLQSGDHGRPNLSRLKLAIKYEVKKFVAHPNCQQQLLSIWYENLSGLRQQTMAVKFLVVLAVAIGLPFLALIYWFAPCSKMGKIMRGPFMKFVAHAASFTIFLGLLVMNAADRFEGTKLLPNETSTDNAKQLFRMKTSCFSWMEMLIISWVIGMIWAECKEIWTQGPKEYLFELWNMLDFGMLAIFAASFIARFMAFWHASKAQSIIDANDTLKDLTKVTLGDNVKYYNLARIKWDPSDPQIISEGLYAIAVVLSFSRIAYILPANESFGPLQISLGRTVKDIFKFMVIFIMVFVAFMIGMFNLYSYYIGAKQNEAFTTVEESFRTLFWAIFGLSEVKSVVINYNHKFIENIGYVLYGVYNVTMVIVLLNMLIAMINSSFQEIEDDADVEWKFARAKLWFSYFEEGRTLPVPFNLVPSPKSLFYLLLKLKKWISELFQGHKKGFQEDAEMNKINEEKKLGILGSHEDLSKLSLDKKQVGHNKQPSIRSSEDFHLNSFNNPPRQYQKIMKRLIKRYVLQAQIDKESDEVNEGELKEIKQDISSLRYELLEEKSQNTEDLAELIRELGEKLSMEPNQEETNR

mTRPC6 mutant ^mF490W = test: whole-cell patch-clamp, mTRPC6 mutant F490W; assay type: cell-based, mouse; settings: ^mF490W (S1 pocket)
How it was run: as §1

mTRPC6^W679F = mTRPC6^W679F (Mus musculus, UniProt Q61143, W679F); test: single-channel outside-out recording, mTRPC6 W679F; assay type: cell-based; settings: 100 μM agonist, −60 mV
Chain of mTRPC6^W679F (Q61143 whole entry W679F): as the sequence (Q61143 whole entry F674A) above, with A674F, W679F counted along it
How it was run: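 Excised outside-out or inside-out patches (macro-patch or single-channel) from transfected HEK293 cells, 24–48 h post-transfection, 23 °C. Polished borosilicate pipettes of 8–12 MΩ; holding potential −60 mV. Same solutions as whole-cell recordings (CsCl-based internal, 400 nM free Ca2+, pH 7.2; NaCl-based external, pH 7.4). Sampled at 50 kHz, 2 kHz filter, low-pass 300 Hz; unitary current and conductance measured.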

mTRPC6 mutant ^mK688R = test: whole-cell patch-clamp, mTRPC6 mutant K688R; assay type: cell-based, mouse; settings: ^mK688R (S3 pocket)
How it was run: as §1

mouse TRPC6 (mTRPC6-WT) = target: T1, mouse TRPC6 (mTRPC6-WT) (Mus musculus, UniProt Q61143); test: whole-cell patch-clamp, mTRPC6-WT expressed in HEK293 cells; assay type: cell-based
T1 sequence (Q61143 1-930): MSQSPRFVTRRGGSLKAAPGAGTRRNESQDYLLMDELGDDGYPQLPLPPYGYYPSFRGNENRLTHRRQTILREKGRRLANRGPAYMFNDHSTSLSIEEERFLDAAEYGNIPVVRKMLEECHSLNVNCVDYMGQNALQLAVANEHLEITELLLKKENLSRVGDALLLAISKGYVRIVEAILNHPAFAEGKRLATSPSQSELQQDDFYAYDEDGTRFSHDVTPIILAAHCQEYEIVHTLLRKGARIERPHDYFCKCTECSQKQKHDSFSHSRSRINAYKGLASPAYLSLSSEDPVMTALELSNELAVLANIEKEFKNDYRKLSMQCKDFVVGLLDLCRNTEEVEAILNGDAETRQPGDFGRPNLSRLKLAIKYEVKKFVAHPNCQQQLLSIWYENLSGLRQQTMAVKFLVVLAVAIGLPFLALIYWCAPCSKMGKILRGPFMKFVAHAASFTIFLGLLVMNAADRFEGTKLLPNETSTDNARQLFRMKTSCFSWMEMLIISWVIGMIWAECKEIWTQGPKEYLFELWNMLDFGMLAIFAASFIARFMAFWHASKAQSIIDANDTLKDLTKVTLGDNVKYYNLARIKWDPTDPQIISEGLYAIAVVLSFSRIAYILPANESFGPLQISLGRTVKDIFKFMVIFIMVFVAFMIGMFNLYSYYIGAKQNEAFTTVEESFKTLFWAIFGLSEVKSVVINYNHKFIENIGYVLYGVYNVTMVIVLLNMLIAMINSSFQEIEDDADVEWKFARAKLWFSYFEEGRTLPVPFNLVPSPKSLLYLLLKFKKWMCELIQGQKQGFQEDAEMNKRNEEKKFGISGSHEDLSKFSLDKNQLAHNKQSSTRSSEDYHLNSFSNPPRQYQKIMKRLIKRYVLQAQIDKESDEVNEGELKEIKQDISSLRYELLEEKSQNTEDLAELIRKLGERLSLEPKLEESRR
How it was run: as §1

hTRPC6 mutant ^hY705W = hTRPC6 mutant ^hY705W (Homo sapiens, UniProt Q9Y210, Y705W); test: whole-cell patch-clamp, hTRPC6 mutant Y705W; assay type: cell-based
Chain of hTRPC6 mutant ^hY705W (Q9Y210 whole entry Y705W): as the sequence (Q9Y210 whole entry K676R) above, with R676K, Y705W counted along it

mTRPC6 mutant ^mW679F = mTRPC6 mutant ^mW679F (Mus musculus, UniProt Q61143, W679F); test: whole-cell patch-clamp, mTRPC6 mutant W679F; assay type: cell-based; settings: saturated agonist
Chain of mTRPC6 mutant ^mW679F (Q61143 whole entry W679F): as the sequence (Q61143 whole entry F674A) above, with A674F, W679F counted along it
How it was run: as §1

mTRPC6 mutant ^mK697R = mTRPC6 mutant ^mK697R (Mus musculus, UniProt Q61143, K697R); test: whole-cell patch-clamp, mTRPC6 mutant K697R; assay type: cell-based
Chain of mTRPC6 mutant ^mK697R (Q61143 whole entry K697R): as the sequence (Q61143 whole entry F674A) above, with A674F, K697R counted along it
How it was run: as §1

mTRPC6 mutant ^mR463K = test: whole-cell patch-clamp, mTRPC6 mutant R463K; assay type: cell-based, mouse; settings: ^mR463K (S1 pocket)
How it was run: as §1

mTRPC6 mutant ^mV687L = test: whole-cell patch-clamp, mTRPC6 mutant V687L; assay type: cell-based, mouse; settings: ^mV687L (S3 pocket)
How it was run: as §1

Chain of mTRPC6 mutant ^mF640W (Q61143 whole entry F640W): as the sequence (Q61143 whole entry F674A) above, with F640W, A674F counted along it

## CCOC(=O)N1CCC(c2cc(O)n3nc(C)c(-c4ccc(F)cc4)c3n2)CC1 [M085, Ethyl 4-(3-(4-fluorophenyl)-7-hydroxy-2-methylpyrazolo[1,5-a]pyrimidin-5-yl)piperidine-1-carboxylate]
mTRPC6 mutant ^mF640W
  EC50: 0.84 ± 0.27 µM
mTRPC6 mutant ^mF674A
  agonist-induced current: disappearance
hTRPC6 mutant ^hK676R
  EC50: 44 ± 5.75 µM
mTRPC6 mutant ^mF490W
  ratio of M085 activation current I10 μM/I5 μM: 1.91 ± 0.12
mTRPC6^W679F
  unit current: did not record unit currents
mTRPC6 mutant ^mK688R
  ratio of M085 activation current I10 μM/I5 μM: 1.80 ± 0.22
Mouse TRPC6 (mTRPC6-WT); EC50 of channel activation, mTRPC6-WT, whole-cell, −60 mV, Hill fit
  EC50: ~5 µM and 3.8 µM
Mouse TRPC6 (mTRPC6-WT); mTRPC6-WT
  ratio of M085 activation current I10 μM/I5 μM: 1.65 ± 0.21
Mouse TRPC6 (mTRPC6-WT); mTRPC6-WT, 30 μM M085 (saturated)
  Imax (maximal current density): 75.11 ± 14.20 pA/pF
Mouse TRPC6 (mTRPC6-WT); mTRPC6-WT, DTNB covalent modification
  effect of DTNB on agonist-mediated activation: no effect
Mouse TRPC6 (mTRPC6-WT); mTRPC6 activation
  saturation concentration: approximately 10 μM
hTRPC6 mutant ^hY705W
  EC50: 35.3 ± 6.15 µM
mTRPC6 mutant ^mW679F
  agonist-induced current (channel function): complete loss of function
mTRPC6 mutant ^mK697R
  EC50: 14.1 ± 1.95 µM
mTRPC6 mutant ^mK697R; ^mK697R, 100 μM agonist
  Imax (maximal current density): 25.58 ± 1.86 pA/pF
mTRPC6 mutant ^mR463K
  ratio of M085 activation current I10 μM/I5 μM: 1.54 ± 0.17
mTRPC6 mutant ^mV687L
  ratio of M085 activation current I10 μM/I5 μM: 1.13 ± 0.26
